Sampled rows, rich in hits. Any-hit rate of the full collection: about 1.9%.
Runt-CBFb FRET = inhibitors of RUNX1 Runt–CBFb binding, primary screen, biochemical, FRET, Cerulean-Runt, Venus-CBFb, uHTS | 220,000 tested, 0.46% active | Cerulean-Runt/Venus-CBFb FRET ratio 530/480, 1 h | AID 1496, 2009 | inhibition, % at 20 µM | Runt-related transcription factor 1 (Homo sapiens) + Core-binding factor subunit beta …;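 active = inhibition over about 50% at 20 µM in the single-dose screen, limit read from the data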;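 note: 0% = DMSO wells and 100% = excess unlabeled CBFb competitor control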
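test system = Cerulean-Runt domain fusion protein, energy donor | probe or stimulus = Venus-CBFb binding partner, 100 nM | incubation = two 1 h room-temperature incubations shielded from light | detection = fluorescence energy transfer, 422 nm excitation, 530/480 nm emission | measure = loss of energy transfer signal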
Runt-SMMHC FRET = inhibitors of RUNX1 Runt–CBFb-SMMHC binding, primary screen, biochemical, FRET, Cerulean-Runt, Venus-CBFb-SMMHC, uHTS; Cerulean-Runt/Venus-CBFb-SMMHC FRET ratio 530/480, 1 h; 220,000 tested, 0.74% active; inhibition, % at 20 µM;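 active = mean inhibition across duplicate retests at 20 µM reaching about 50%, limit read from the data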;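 note: 0% = DMSO wells and 100% = wells with excess untagged CBFb-SMMHC; inhibitors lower the FRET ratio by blocking Runt binding to CBFb-SMMHC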
Hck Nef HTS = inhibitors of Nef-activated human Hck kinase, primary screen, biochemical, Z-Lyte FRET, 384-well, Hck-YEEI; AID 463187, 2010; Recombinant Hck-YEEI plus Nef, Z-Lyte FRET kinase assay; Tyrosine-protein kinase HCK (Homo sapiens), P08631; 220,000 tested, 0.68% active; inhibition, % at 20 µM;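 active = Hck-Nef kinase inhibition above about 50%, limit read from the data; inactive = inhibition below that limit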;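 note: 0% = DMSO with Hck plus Nef and 100% = Hck alone without Nef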
Target sequence (P08631 whole entry, looked up): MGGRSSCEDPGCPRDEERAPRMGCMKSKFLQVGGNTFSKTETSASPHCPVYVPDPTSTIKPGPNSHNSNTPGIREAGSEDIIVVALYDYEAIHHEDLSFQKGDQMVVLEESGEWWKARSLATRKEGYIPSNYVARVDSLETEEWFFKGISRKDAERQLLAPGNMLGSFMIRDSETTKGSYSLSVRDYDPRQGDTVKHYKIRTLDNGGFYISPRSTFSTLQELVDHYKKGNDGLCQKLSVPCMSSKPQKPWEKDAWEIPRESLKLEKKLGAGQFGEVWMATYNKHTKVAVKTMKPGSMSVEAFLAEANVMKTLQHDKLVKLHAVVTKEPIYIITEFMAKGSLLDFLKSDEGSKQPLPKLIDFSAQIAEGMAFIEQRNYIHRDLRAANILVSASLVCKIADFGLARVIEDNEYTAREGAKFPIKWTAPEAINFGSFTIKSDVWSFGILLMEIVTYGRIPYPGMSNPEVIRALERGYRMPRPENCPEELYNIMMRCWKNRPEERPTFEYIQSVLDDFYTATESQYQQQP
RanGTP-Impb inh = inhibitors of RanGTP-importin-beta interaction, primary screen, biochemical, FRET, CFP-Ran, YFP-importin-beta, homogeneous; Ran GTPase (GTP-bound) - importin-beta complex; cell-free CFP-Ran/YFP-importin-beta FRET ratio; inhibition, % (no concentration beside the values); 300,000 tested, 1.1% active; AID 2216, 2009;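 active = more than half of the replicate wells show a fall in the fluorescence ratio signal beyond about 16%, limit read from the data, passing the limit was not always enough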;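 note: 0% = DMSO wells and 100% = Ran loaded with GDP instead of GTP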
YIC FRET counter = YIC intramolecular FRET probe signal interference, dose response, counter-screen for RanGTP-importin-beta inhibitor project, biochemical, fluorescence FRET; 1,000 tested, 40% active; Purified YIC probe, intramolecular FRET ratio YFP/CFP; IC50, µM; shares compounds with RanGTP-Impb inh;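 active = fitted half-maximal inhibitory concentration no more than tenfold above the top dose tested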
* marks the source's active call; other numbers are inactive results; ? = inconclusive; nt = no result shown.

SMILES | Runt-CBFb FRET | Runt-SMMHC FRET | Hck Nef HTS | RanGTP-Impb inh | YIC FRET counter
Cc1cc(NC(=O)CC2(CC(=O)O)CCCC2)n(C)n1 | 0.6 | 1.5 | 14.4 | -1.5 | nt
C/C(=N\NC(=O)c1cccc(N/N=C(\C)c2ccco2)c1)c1ccco1 | 0.9 | -5.1 | 16.8 | ? | nt
NC(=Nc1ccc(Br)cc1)c1ccccc1 | nt | nt | nt | 4.4 | nt
COCc1ccc(CN2CCCC(CO)(Cc3ccccc3C)C2)o1 (stereo unspecified) | -0.7 | 0.5 | 20.0 | 22.8* | >50
NS(=O)(=O)c1ccc(NC(=S)NC2CCCCCC2)cc1 | -5.1 | -0.9 | 9.7 | 3.6 | nt
CN=C(Nc1cc(C)nn1CCC#N)c1ccccc1 | 0.6 | -2.8 | 1.7 | 19.4* | >50
CCn1c(O)c(C=Nc2ccccc2)sc1=S | 34.7 | 68.5* | -11.9 | 36.9* | 16.8*
O=C1CC(SC2=NCCS2)C(=O)N1c1cccc(Cl)c1Cl (stereo unspecified) | nt | -1.2 | -1.0 | -0.8 | nt
CN(C)S(=O)(=O)c1cccc(C(=O)Nc2ccccc2[N+](=O)[O-])c1 | 0.8 | -6.3 | -0.9 | 3.5 | nt
CC(=O)C1=C(C)NC(=O)CC1c1ccc(Br)cc1 (stereo unspecified) | -0.9 | 4.3 | 19.2 | 1.5 | nt
CCn1c(C)c(CS(=O)(=O)c2ccccc2)[nH]c1=O | -14.5 | -11.2 | 7.3 | 3.9 | nt
Cn1c(=O)[nH]c2c(nc(-c3ccc(Cl)cc3)n2C)c1=O | nt | nt | nt | 18.2* | 31.9*
Cn1c(=O)oc2cc(S(=O)(=O)NCCC(=O)N3CC=C(c4ccccc4)CC3)ccc21 | -1.4 | -3.1 | 0.6 | 17.6* | >50
COc1ccc(NC(=O)COC(C)=O)cc1Cl | 1.0 | -1.1 | 0.5 | 20.6* | >50
CC(C)CCNC(=O)C(c1ccco1)N(Cc1ccccc1)C(=O)c1snc(C(N)=O)c1N (stereo unspecified) | -3.5 | 5.6 | 3.7 | 30.1* | >50
C/C(=C\C(=O)C(F)(F)F)Nc1ccc(C(F)(F)F)cc1 | 0.5 | 3.2 | 0.6 | 20.4* | >50
Cc1ccc(NC(=O)CN2C(=O)c3ccccc3C2=O)nc1 | -1.1 | -2.1 | 11.8 | 4.1 | nt
Cc1cccc2cc(C#N)c(NCCCn3ccnc3)nc12 | 33.4 | 85.6* | 24.5 | 34.8* | 20.2*
COC(=O)c1sc(NC(=O)/C=C/c2ccc(C)cc2)nc1C | 0.2 | 5.1 | 6.8 | -1.7 | nt
CCC(=O)NCCNc1nc2cc(C)c(C)cc2cc1C#N | 10.4 | 46.8 | 5.6 | 33.7* | 14.4*
O=C(NC1=NCCS1)c1cc(-c2cccnc2)nc2ccccc12 | -5.1 | -0.9 | 13.0 | 15.4* | >50
COc1ccc(C(=O)Oc2cccc3cccnc23)cc1[N+](=O)[O-] | 0.0 | 1.8 | 12.7 | 0.2 | nt
Cc1cc(NS(=O)(=O)c2ccc(NC(=O)/C=C/c3cccc(Cl)c3)cc2)no1 | nt | nt | nt | -3.9 | nt
COC(=O)C1=CN(CC2CCCO2)C=C(C(=O)OC)C1c1cccc(O)c1 (stereo unspecified) | 76.4* | 87.0* | 70.9* | 27.7* | 19.8*
CNC(=S)N(CCc1c(C)[nH]c2ccccc12)Cc1cccnc1 | nt | nt | nt | 7.8 | nt
SMILES | Runt-CBFb FRET | Runt-SMMHC FRET | Hck Nef HTS | RanGTP-Impb inh | YIC FRET counter
COc1ccc(OC)c(NC(=O)c2ccno2)c1 | -2.7 | -0.7 | -19.8 | -2.4 | nt
COc1nc(N(C)C)nc(N(C#N)S(=O)(=O)c2ccc(C)cc2)n1 | nt | nt | nt | 5.7 | nt
NNC(=O)c1cc2nc(-c3cccs3)cc(C(F)(F)F)n2n1 | 2.2 | 3.2 | -31.0 | 26.9* | >50
CCCCc1cc(=O)oc2c(CN3CCCC3)c(O)c(Cl)cc12 | 95.5* | 135.1* | 152.9* | 25.5* | 27.8*
O=C(NC(=S)Nc1ccccc1N1CCOCC1)c1ccc(-c2ccccc2F)o1 | 0.6 | 1.0 | 38.4 | -3.9 | nt
Clc1ccc(-c2ncc3ccccn23)cc1 | nt | nt | 21.4 | 26.1* | >50
Cc1ccc2cc(C#N)c(NCCNC(=O)C3CC3)nc2c1C | 28.7 | 102.6* | 7.0 | 16.4* | 46.9*
CCOC(=O)C1=C(C)N(C)C(=O)NC1c1cccc2ccccc12 (stereo unspecified) | nt | nt | nt | 3.5 | nt
C=CCn1c(C)c(C(C)=O)c(N2CCN(C(c3ccccc3)c3ccccc3)CC2)nc1=S | 1.3 | -1.4 | -0.3 | 29.8* | >50
CNC(=O)c1c(NC(=O)c2ccc(S(=O)(=O)N3CCCC3)cc2)sc2c1CCN(C(C)C)C2 | nt | nt | nt | 12.9 | nt
COc1ccc(-n2c(O)c(/C=N/NS(=O)(=O)c3cccc([N+](=O)[O-])c3)c3ccccc3c2=O)cc1OC | 0.5 | -2.9 | 35.2 | 4.3 | nt
COc1cccc(N2CC(C)Cn3c2nc2c3c(=O)[nH]c(=O)n2C)c1 (stereo unspecified) | nt | nt | nt | 3.1 | nt
Cc1nc(Oc2ccccc2)c2ccccc2n1 | -0.4 | -0.4 | 4.5 | 6.4 | nt
COCCN1C=C(C(=O)OC)C(c2ccc(Cl)cc2)C(C(=O)OC)=C1 | 93.8* | 104.9* | 74.6* | 41.0* | 13.2*
O=C(NC12CC3CC(CC(C3)C1)C2)c1ccc(=O)oc1 | -1.9 | -5.6 | 1.3 | -1.3 | nt
COc1cccc(C2=NOC(C(=O)Nc3cc(C)on3)C2)c1 (stereo unspecified) | 2.4 | -5.5 | 13.2 | 19.4* | >50
c1ccc(Nc2ncnc3sccc23)cc1 | nt | nt | nt | 6.9 | nt
COc1ccc(N/N=C(\C#N)C(N)=O)cc1 | 1.3 | 2.7 | 3.1 | -1.8 | nt
CCn1c(O)c(C=Nc2ccccc2)sc1=O | 5.8 | 46.8 | 14.7 | 0.9 | nt
COc1ccc(C(=O)O)cc1NC(=S)NC(=O)C(c1ccccc1)c1ccccc1 | nt | nt | nt | -5.3 | nt
CCOC(=O)C1CCCN(Cc2c(C(=O)N3CCOCC3)nc3ccccn23)C1 (stereo unspecified) | 0.9 | 0.3 | 6.5 | -3.4 | nt
N#CC1=C(N)SC(N)=C(C#N)C1c1cccc(Oc2ccccc2)c1 | 39.4 | 78.2* | 5.4 | 24.2* | >50
Cc1ccc(S(=O)(=O)N2CCN(C(=O)c3ccc(Br)o3)CC2)c(C)c1 | nt | nt | nt | 2.5 | nt
CCn1nc(NC(C)=O)c2cc3ccc(C)cc3nc21 | nt | nt | nt | 3.6 | nt
CCC(=O)N(C)/C=C1\Sc2ccccc2C1=O | nt | 153.7* | 4.1 | 19.6* | >50
COCCNC(=O)/C(C#N)=C/c1c(N2CCN(c3ccc(OC)cc3)CC2)nc2c(C)cccn2c1=O | nt | nt | nt | 18.7* | 46.5*
COc1cc(C(=O)NCCCNc2nc3cc(C)cc(C)c3cc2C#N)cc(OC)c1OC | nt | 72.9* | 18.5 | 20.9* | 27.8*
